# Laboratory results taken from ChEMBL document CHEMBL3425440, “ent-Kaurane Diterpenoids from Chinese Liverworts and Their Antitumor Activities through Michael Addition As Detected in Situ by a Fluorescence Probe” (J Med Chem, 2015).
# System: DU-145
# Experiment: Cytotoxicity against human DU145 cells assessed as cell viability after 24 hrs by MTT assay
# Format: functional, cell-based
# Conditions: DU-145, 24 h
# Method in brief: (§1)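 Cells grown to about 50−70% confluence at 37 °C, 5% CO2, then exposed to compounds 24 h (DMSO vehicle control, cisplatin positive control). MTT (5 mg/mL stock) added for 4 h, formazan dissolved in DMSO, absorbance read at 570 nm. IC50 derived from percent viability; at least three independent experiments, mean ± SD.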
row,SMILES,IC50 [µM]
1,C=C1C(=O)[C@@]23CC[C@@H]4[C@@](C)(CO)CCC[C@@]4(C)C2=CC[C@]1(O)C3,6.3
2,C=C1C(=O)[C@@]23CC[C@@H]4C(C)(C)CCC[C@@]4(C)C2=CC[C@]1(O)C3,5.5
3,C=C1[C@@H]2CC(=O)[C@H]3[C@]4(C)CCCC(C)(C)[C@H]4[C@@H](O)C[C@]3(C2)[C@@H]1O,> 50
4,C=C1C(O)[C@@]23CC[C@H]4[C@@](C)(CCC[C@@]4(C)C(=O)OCCN4CCN(C)CC4)[C@@H]2CC[C@]1(O)C3 (stereo partly specified),> 50

# System: not listed separately
# Experiment: Cytotoxicity against human T24 cells assessed as cell viability after 24 hrs by MTT assay
# Format: functional, cell-based
# Conditions: T-24, 24 h
# Method in brief: as §1
row,SMILES,IC50 [µM]
1,C=C1C(=O)[C@@]23CC[C@@H]4[C@@](C)(CO)CCC[C@@]4(C)C2=CC[C@]1(O)C3,10.4
2,C=C1C(=O)[C@@]23CC[C@@H]4C(C)(C)CCC[C@@]4(C)C2=CC[C@]1(O)C3,1.7
3,C=C1[C@@H]2CC(=O)[C@H]3[C@]4(C)CCCC(C)(C)[C@H]4[C@@H](O)C[C@]3(C2)[C@@H]1O,> 50
4,C=C1C(O)[C@@]23CC[C@H]4[C@@](C)(CCC[C@@]4(C)C(=O)OCCN4CCN(C)CC4)[C@@H]2CC[C@]1(O)C3 (stereo partly specified),> 50

# System: NCI-H1299
# Experiment: Cytotoxicity against human NCI-H1299 cells assessed as cell viability after 24 hrs by MTT assay
# Format: functional, cell-based
# Conditions: NCI-H1299, 24 h
# Method in brief: as §1
row,SMILES,IC50 [µM]
1,C=C1C(=O)[C@@]23CC[C@@H]4[C@@](C)(CO)CCC[C@@]4(C)C2=CC[C@]1(O)C3,10.7
2,C=C1C(=O)[C@@]23CC[C@@H]4C(C)(C)CCC[C@@]4(C)C2=CC[C@]1(O)C3,2.4
3,C=C1[C@@H]2CC(=O)[C@H]3[C@]4(C)CCCC(C)(C)[C@H]4[C@@H](O)C[C@]3(C2)[C@@H]1O,> 50
4,C=C1C(O)[C@@]23CC[C@H]4[C@@](C)(CCC[C@@]4(C)C(=O)OCCN4CCN(C)CC4)[C@@H]2CC[C@]1(O)C3 (stereo partly specified),> 50

# System: not listed separately
# Experiment: Cytotoxicity against human SH-SY5Y cells assessed as cell viability after 24 hrs by MTT assay
# Format: functional, cell-based
# Conditions: not given
# Method in brief: as §1
row,SMILES,IC50 [µM]
1,C=C1C(=O)[C@@]23CC[C@@H]4[C@@](C)(CO)CCC[C@@]4(C)C2=CC[C@]1(O)C3,4.4
2,C=C1C(=O)[C@@]23CC[C@@H]4C(C)(C)CCC[C@@]4(C)C2=CC[C@]1(O)C3,1.2
3,C=C1[C@@H]2CC(=O)[C@H]3[C@]4(C)CCCC(C)(C)[C@H]4[C@@H](O)C[C@]3(C2)[C@@H]1O,> 50
4,C=C1C(O)[C@@]23CC[C@H]4[C@@](C)(CCC[C@@]4(C)C(=O)OCCN4CCN(C)CC4)[C@@H]2CC[C@]1(O)C3 (stereo partly specified),> 50

# System: MDA-MB-231
# Experiment: Cytotoxicity against human MDA-MB-231 cells assessed as cell viability after 24 hrs by MTT assay
# Format: functional, cell-based
# Conditions: MDA-MB-231, 24 h
# Method in brief: as §1
row,SMILES,IC50 [µM]
1,C=C1C(=O)[C@@]23CC[C@@H]4[C@@](C)(CO)CCC[C@@]4(C)C2=CC[C@]1(O)C3,12.3
2,C=C1C(=O)[C@@]23CC[C@@H]4C(C)(C)CCC[C@@]4(C)C2=CC[C@]1(O)C3,4.2
3,C=C1[C@@H]2CC(=O)[C@H]3[C@]4(C)CCCC(C)(C)[C@H]4[C@@H](O)C[C@]3(C2)[C@@H]1O,> 50
4,C=C1C(O)[C@@]23CC[C@H]4[C@@](C)(CCC[C@@]4(C)C(=O)OCCN4CCN(C)CC4)[C@@H]2CC[C@]1(O)C3 (stereo partly specified),> 50

# System: not listed separately
# Experiment: Cytotoxicity against human Saos2 cells assessed as cell viability after 24 hrs by MTT assay
# Format: functional, cell-based
# Conditions: SAOS-2, 24 h
# Method in brief: as §1
row,SMILES,IC50 [µM]
1,C=C1C(=O)[C@@]23CC[C@@H]4[C@@](C)(CO)CCC[C@@]4(C)C2=CC[C@]1(O)C3,7.8
2,C=C1C(=O)[C@@]23CC[C@@H]4C(C)(C)CCC[C@@]4(C)C2=CC[C@]1(O)C3,1.3
3,C=C1[C@@H]2CC(=O)[C@H]3[C@]4(C)CCCC(C)(C)[C@H]4[C@@H](O)C[C@]3(C2)[C@@H]1O,> 50
4,C=C1C(O)[C@@]23CC[C@H]4[C@@](C)(CCC[C@@]4(C)C(=O)OCCN4CCN(C)CC4)[C@@H]2CC[C@]1(O)C3 (stereo partly specified),> 50

# System: not listed separately
# Experiment: Cytotoxicity against human SKOV3 cells assessed as cell viability after 24 hrs by MTT assay
# Format: functional, cell-based
# Conditions: SK-OV-3, 24 h
# Method in brief: as §1
row,SMILES,IC50 [µM]
1,C=C1C(=O)[C@@]23CC[C@@H]4[C@@](C)(CO)CCC[C@@]4(C)C2=CC[C@]1(O)C3,8.6
2,C=C1C(=O)[C@@]23CC[C@@H]4C(C)(C)CCC[C@@]4(C)C2=CC[C@]1(O)C3,1.8
3,C=C1[C@@H]2CC(=O)[C@H]3[C@]4(C)CCCC(C)(C)[C@H]4[C@@H](O)C[C@]3(C2)[C@@H]1O,> 50
4,C=C1C(O)[C@@]23CC[C@H]4[C@@](C)(CCC[C@@]4(C)C(=O)OCCN4CCN(C)CC4)[C@@H]2CC[C@]1(O)C3 (stereo partly specified),> 50

# System: not listed separately
# Experiment: Cytotoxicity against human A172 cells assessed as cell viability after 24 hrs by MTT assay
# Format: functional, cell-based
# Conditions: A 172, 24 h
# Method in brief: as §1
row,SMILES,IC50 [µM]
1,C=C1C(=O)[C@@]23CC[C@@H]4[C@@](C)(CO)CCC[C@@]4(C)C2=CC[C@]1(O)C3,4.4
2,C=C1C(=O)[C@@]23CC[C@@H]4C(C)(C)CCC[C@@]4(C)C2=CC[C@]1(O)C3,3.8
3,C=C1[C@@H]2CC(=O)[C@H]3[C@]4(C)CCCC(C)(C)[C@H]4[C@@H](O)C[C@]3(C2)[C@@H]1O,> 50
4,C=C1C(O)[C@@]23CC[C@H]4[C@@](C)(CCC[C@@]4(C)C(=O)OCCN4CCN(C)CC4)[C@@H]2CC[C@]1(O)C3 (stereo partly specified),> 50

# System: not listed separately
# Experiment: Cytotoxicity against human HL60 cells assessed as cell viability after 24 hrs by MTT assay
# Format: functional, cell-based
# Conditions: HL-60, 24 h
# Method in brief: as §1
row,SMILES,IC50 [µM]
1,C=C1C(=O)[C@@]23CC[C@@H]4[C@@](C)(CO)CCC[C@@]4(C)C2=CC[C@]1(O)C3,3.7
2,C=C1C(=O)[C@@]23CC[C@@H]4C(C)(C)CCC[C@@]4(C)C2=CC[C@]1(O)C3,1
3,C=C1[C@@H]2CC(=O)[C@H]3[C@]4(C)CCCC(C)(C)[C@H]4[C@@H](O)C[C@]3(C2)[C@@H]1O,> 50
4,C=C1C(O)[C@@]23CC[C@H]4[C@@](C)(CCC[C@@]4(C)C(=O)OCCN4CCN(C)CC4)[C@@H]2CC[C@]1(O)C3 (stereo partly specified),> 50

# System: not listed separately
# Experiment: Cytotoxicity against human RWPE1 cells assessed as cell viability after 24 hrs by MTT assay
# Format: cell-based
# Conditions: RWPE-1, 24 h
# Method in brief: as §1
row,SMILES,IC50 [µM]
1,C=C1C(=O)[C@@]23CC[C@@H]4[C@@](C)(CO)CCC[C@@]4(C)C2=CC[C@]1(O)C3,11.7
2,C=C1C(=O)[C@@]23CC[C@@H]4C(C)(C)CCC[C@@]4(C)C2=CC[C@]1(O)C3,6.2
3,C=C1[C@@H]2CC(=O)[C@H]3[C@]4(C)CCCC(C)(C)[C@H]4[C@@H](O)C[C@]3(C2)[C@@H]1O,> 50
4,C=C1C(O)[C@@]23CC[C@H]4[C@@](C)(CCC[C@@]4(C)C(=O)OCCN4CCN(C)CC4)[C@@H]2CC[C@]1(O)C3 (stereo partly specified),> 50

# System: LNCaP
# Experiment: Cytotoxicity against human LNCAP cells assessed as cell viability after 24 hrs by MTT assay
# Format: functional, cell-based
# Conditions: not given
# Method in brief: as §1
row,SMILES,IC50 [µM]
1,C=C1C(=O)[C@@]23CC[C@@H]4[C@@](C)(CO)CCC[C@@]4(C)C2=CC[C@]1(O)C3,11.6
2,C=C1C(=O)[C@@]23CC[C@@H]4C(C)(C)CCC[C@@]4(C)C2=CC[C@]1(O)C3,3.2
3,C=C1[C@@H]2CC(=O)[C@H]3[C@]4(C)CCCC(C)(C)[C@H]4[C@@H](O)C[C@]3(C2)[C@@H]1O,> 50
4,C=C1C(O)[C@@]23CC[C@H]4[C@@](C)(CCC[C@@]4(C)C(=O)OCCN4CCN(C)CC4)[C@@H]2CC[C@]1(O)C3 (stereo partly specified),> 50

# System: LoVo
# Experiment: Cytotoxicity against human LoVo cells assessed as cell viability after 24 hrs by MTT assay
# Format: functional, cell-based
# Conditions: not given
# Method in brief: as §1
row,SMILES,IC50 [µM]
1,C=C1C(=O)[C@@]23CC[C@@H]4[C@@](C)(CO)CCC[C@@]4(C)C2=CC[C@]1(O)C3,9
2,C=C1C(=O)[C@@]23CC[C@@H]4C(C)(C)CCC[C@@]4(C)C2=CC[C@]1(O)C3,1.8
3,C=C1[C@@H]2CC(=O)[C@H]3[C@]4(C)CCCC(C)(C)[C@H]4[C@@H](O)C[C@]3(C2)[C@@H]1O,> 50
4,C=C1C(O)[C@@]23CC[C@H]4[C@@](C)(CCC[C@@]4(C)C(=O)OCCN4CCN(C)CC4)[C@@H]2CC[C@]1(O)C3 (stereo partly specified),> 50

# System: K562
# Experiment: Cytotoxicity against human K562 cells assessed as cell viability after 24 hrs by MTT assay
# Format: functional, cell-based
# Conditions: K562, 24 h
# Method in brief: as §1
row,SMILES,IC50 [µM]
1,C=C1C(=O)[C@@]23CC[C@@H]4[C@@](C)(CO)CCC[C@@]4(C)C2=CC[C@]1(O)C3,10.2
2,C=C1C(=O)[C@@]23CC[C@@H]4C(C)(C)CCC[C@@]4(C)C2=CC[C@]1(O)C3,1.9
3,C=C1[C@@H]2CC(=O)[C@H]3[C@]4(C)CCCC(C)(C)[C@H]4[C@@H](O)C[C@]3(C2)[C@@H]1O,> 50
4,C=C1C(O)[C@@]23CC[C@H]4[C@@](C)(CCC[C@@]4(C)C(=O)OCCN4CCN(C)CC4)[C@@H]2CC[C@]1(O)C3 (stereo partly specified),> 50

# System: not listed separately
# Experiment: Cytotoxicity against human PC3 cells assessed as cell viability after 24 hrs by MTT assay
# Format: functional, cell-based
# Conditions: PC-3, 24 h
# Method in brief: as §1
row,SMILES,IC50 [µM]
1,C=C1C(=O)[C@@]23CC[C@@H]4[C@@](C)(CO)CCC[C@@]4(C)C2=CC[C@]1(O)C3,5.5
2,C=C1C(=O)[C@@]23CC[C@@H]4C(C)(C)CCC[C@@]4(C)C2=CC[C@]1(O)C3,3.2
3,C=C1[C@@H]2CC(=O)[C@H]3[C@]4(C)CCCC(C)(C)[C@H]4[C@@H](O)C[C@]3(C2)[C@@H]1O,> 50
4,C=C1C(O)[C@@]23CC[C@H]4[C@@](C)(CCC[C@@]4(C)C(=O)OCCN4CCN(C)CC4)[C@@H]2CC[C@]1(O)C3 (stereo partly specified),> 50
